Measured values from ChEMBL document CHEMBL4138271, “Crystal Structures and Human Leukemia Cell Apoptosis Inducible Activities of Parthenolide Analogues Isolated from Piptocoma rufescens” (J Nat Prod, 2018).
pIC50: −log10 of the molar value. Calls of active or inactive are those of the source. The calls are words filed in the database; no cut-off is given here.

Columns and labels:
MOLM-13 [1] = experiment: Cytotoxicity against human MOLM13 cells after 72 hrs by MTS assay; type: functional, cell-based; settings: MOLM-13, 72 h
EOL1 [2] = experiment: Cytotoxicity against human EOL-1 cells after 72 hrs by MTS assay; type: functional, cell-based; settings: EOL1, 72 h
MOLM-13 [3] = experiment: Synergistic antileukemic activity against human MOLM13 cells assessed as concentration required for <= 75% cell survival after 72 hrs in presence of midostaurin by CellTiter 96 AQueous One solution cell proliferation assay; type: functional
EOL1 [4] = experiment: Synergistic antileukemic activity against human EOL-1 cells assessed as concentration required for <= 75% cell survival after 72 hrs in presence of midostaurin by CellTiter 96 AQueous One solution cell proliferation assay; type: functional
MOLM-13 [5] = experiment: Induction of apoptosis in human MOLM13 cells assessed as live cells at 0.81 uM after 24 hrs by Annexin-V FITC/7-AAD staining based flow cytometric method (reference value: 86.8%); type: functional
MOLM-13 [6] = experiment: Induction of apoptosis in human MOLM13 cells assessed as early apoptotic cells at 0.81 uM after 24 hrs by Annexin-V FITC/7-AAD staining based flow cytometric method (reference value: 11.8%); type: functional
MOLM-13 [7] = experiment: Induction of apoptosis in human MOLM13 cells assessed as late apoptotic cells at 0.81 uM after 24 hrs by Annexin-V FITC/7-AAD staining based flow cytometric method (reference value: 1.43%); type: functional
MOLM-13 [8] = experiment: Induction of apoptosis in human MOLM13 cells assessed as necrotic cells at 0.81 uM after 24 hrs by Annexin-V FITC/7-AAD staining based flow cytometric method (reference value: 0%); type: functional
MOLM-13 [9] = experiment: Induction of apoptosis in human MOLM13 cells assessed as live cells at 1.6 uM after 24 hrs by Annexin-V FITC/7-AAD staining based flow cytometric method (reference value: 86.8%); type: functional
MOLM-13 [10] = experiment: Induction of apoptosis in human MOLM13 cells assessed as early apoptotic cells at 1.6 uM after 24 hrs by Annexin-V FITC/7-AAD staining based flow cytometric method (reference value: 11.8%); type: functional
MOLM-13 [11] = experiment: Induction of apoptosis in human MOLM13 cells assessed as late apoptotic cells at 1.6 uM after 24 hrs by Annexin-V FITC/7-AAD staining based flow cytometric method (reference value: 1.43%); type: functional
MOLM-13 [12] = experiment: Induction of apoptosis in human MOLM13 cells assessed as necrotic cells at 1.6 uM after 24 hrs by Annexin-V FITC/7-AAD staining based flow cytometric method (reference value: 0%); type: functional
MOLM-13 [13] = experiment: Induction of apoptosis in human MOLM13 cells assessed as live cells at 4 uM after 24 hrs by Annexin-V FITC/7-AAD staining based flow cytometric method (reference value: 86.8%); type: functional
MOLM-13 [14] = experiment: Induction of apoptosis in human MOLM13 cells assessed as early apoptotic cells at 4 uM after 24 hrs by Annexin-V FITC/7-AAD staining based flow cytometric method (reference value: 11.8%); type: functional
MOLM-13 [15] = experiment: Induction of apoptosis in human MOLM13 cells assessed as late apoptotic cells at 4 uM after 24 hrs by Annexin-V FITC/7-AAD staining based flow cytometric method (reference value: 1.43%); type: functional
MOLM-13 [16] = experiment: Induction of apoptosis in human MOLM13 cells assessed as necrotic cells at 4 uM after 24 hrs by Annexin-V FITC/7-AAD staining based flow cytometric method (reference value: 0%); type: functional
EOL1 [17] = experiment: Induction of apoptosis in human EOL-1 cells assessed as live cells at 0.81 uM after 24 hrs by Annexin-V FITC/7-AAD staining based flow cytometric method (reference value: 97.5%); type: functional
EOL1 [18] = experiment: Induction of apoptosis in human EOL-1 cells assessed as early apoptotic cells at 0.81 uM after 24 hrs by Annexin-V FITC/7-AAD staining based flow cytometric method (reference value: 1.94%); type: functional
EOL1 [19] = experiment: Induction of apoptosis in human EOL-1 cells assessed as late apoptotic cells at 0.81 uM after 24 hrs by Annexin-V FITC/7-AAD staining based flow cytometric method (reference value: 0.535%); type: functional
EOL1 [20] = experiment: Induction of apoptosis in human EOL-1 cells assessed as necrotic cells at 0.81 uM after 24 hrs by Annexin-V FITC/7-AAD staining based flow cytometric method (reference value: 0.032%); type: functional
EOL1 [21] = experiment: Induction of apoptosis in human EOL-1 cells assessed as live cells at 1.6 uM after 24 hrs by Annexin-V FITC/7-AAD staining based flow cytometric method (reference value: 97.5%); type: functional
EOL1 [22] = experiment: Induction of apoptosis in human EOL-1 cells assessed as early apoptotic cells at 1.6 uM after 24 hrs by Annexin-V FITC/7-AAD staining based flow cytometric method (reference value: 1.94%); type: functional
EOL1 [23] = experiment: Induction of apoptosis in human EOL-1 cells assessed as late apoptotic cells at 1.6 uM after 24 hrs by Annexin-V FITC/7-AAD staining based flow cytometric method (reference value: 0.535%); type: functional
EOL1 [24] = experiment: Induction of apoptosis in human EOL-1 cells assessed as necrotic cells at 1.6 uM after 24 hrs by Annexin-V FITC/7-AAD staining based flow cytometric method (reference value: 0.032%); type: functional
EOL1 [25] = experiment: Induction of apoptosis in human EOL-1 cells assessed as live cells at 4 uM after 24 hrs by Annexin-V FITC/7-AAD staining based flow cytometric method (reference value: 97.5%); type: functional
EOL1 [26] = experiment: Induction of apoptosis in human EOL-1 cells assessed as early apoptotic cells at 4 uM after 24 hrs by Annexin-V FITC/7-AAD staining based flow cytometric method (reference value: 1.94%); type: functional
EOL1 [27] = experiment: Induction of apoptosis in human EOL-1 cells assessed as late apoptotic cells at 4 uM after 24 hrs by Annexin-V FITC/7-AAD staining based flow cytometric method (reference value: 0.535%); type: functional
EOL1 [28] = experiment: Induction of apoptosis in human EOL-1 cells assessed as necrotic cells at 4 uM after 24 hrs by Annexin-V FITC/7-AAD staining based flow cytometric method (reference value: 0.032%); type: functional
MOLM-13 [29] = experiment: Induction of apoptosis in human MOLM13 cells assessed as caspase-3 activation at 10 uM after 72 hrs by immunoblotting analysis; type: functional, cell-based
Method in brief: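 MOLM-13 cells treated 72 h with test compounds at 10 μM or PKC412 at 10 nM. Cells washed in ice-cold PBS, lysed at 10^8 cells/mL in NP-40 hypertonic buffer (pH 7.5) with protease/phosphatase inhibitors, then run on SDS-PAGE and PVDF. Blots probed 12 h with rabbit monoclonal cleaved caspase-3 (Asp175), β-actin as loading control. Representative of three independent experiments.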

EOL1 [30] = experiment: Induction of apoptosis in human EOL-1 cells assessed as caspase-3 activation at 10 uM after 72 hrs by immunoblotting analysis; type: functional, cell-based
Method in brief: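 EOL-1 cells (RPMI 1640, 10% FBS, 37 °C, 5% CO2) exposed 72 h; compounds at 10 μM, PKC412 at 10 nM. Harvested, PBS-washed, lysed in hypertonic NP-40 buffer with protease/phosphatase inhibitors; SDS-PAGE, PVDF transfer, rabbit monoclonal cleaved caspase-3 (Asp175) antibody 12 h, secondary 1 h, chemiluminescent detection; β-actin loading control. Representative blots of three independent experiments.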

## C=C1C(=O)O[C@@H]2C3O[C@]3(C)CC/C=C(\C)CC[C@@H]12 (stereo not given in full)
MOLM-13 [1]
  pIC50: 5.00
EOL1 [2]
  pIC50: 5.12
MOLM-13 [3]
  Activity: 3.2 µM
EOL1 [4]
  Activity: 3.2 µM
MOLM-13 [5]
  Activity: 90.6%
MOLM-13 [6]
  Activity: 8.23%
MOLM-13 [7]
  Activity: 1.14%
MOLM-13 [8]
  Activity: 0.033%
MOLM-13 [9]
  Activity: 94.3%
MOLM-13 [10]
  Activity: 4.46%
MOLM-13 [11]
  Activity: 1.23%
MOLM-13 [12]
  Activity: 0.044%
MOLM-13 [13]
  Activity: 92.4%
MOLM-13 [14]
  Activity: 6.43%
MOLM-13 [15]
  Activity: 1.02%
MOLM-13 [16]
  Activity: 0.181%
EOL1 [17]
  Activity: 98.1%
EOL1 [18]
  Activity: 1.56%
EOL1 [19]
  Activity: 0.329%
EOL1 [20]
  Activity: 0.011%
EOL1 [21]
  Activity: 97.2%
EOL1 [22]
  Activity: 2.43%
EOL1 [23]
  Activity: 0.361%
EOL1 [24]
  Activity: 0.043%
EOL1 [25]
  Activity: 97%
EOL1 [26]
  Activity: 2.13%
EOL1 [27]
  Activity: 0.697%
EOL1 [28]
  Activity: 0.118%
MOLM-13 [29]
  Activity: Active
EOL1 [30]
  Activity: Active
